# Experimental data from different studies.
# Each line is one published result; the experiments were not run side by side.
# Effect on: metabolic stability
# Species: human
# Matrix: liver microsomes
SMILES,tested at,pH,microsomal CLint [µL/min/mg]
C#C[C@]1(OC(C)=O)CC[C@H]2[C@@H]3CCC4=CC(=NO)CC[C@@H]4[C@H]3CC[C@@]21CC (mixture of isomers),,,70.1
Cc1ccc(N(C)c2ccc(NC(=O)CN(C)c3ccccc3N3CCCC3=O)cc2)cc1,,,347
O=c1c2ccc(OCc3cccc(C(F)(F)F)c3)cc2[nH]c2ccc(Cl)c(F)c12,1 µM,pH 7.4,2.73
O=C1c2ccccc2C(=O)N1CCCN1CCN(C(c2ccc(F)cc2)c2ccc(F)cc2)CC1,100 ng/mL,,39
CC1(C(F)(F)F)NC(=O)N(c2ccc(F)c(C(F)(F)F)c2)C1=O (centres unmarked),,,< 7
O=C(N1CCCCC1)C12CC(c3ccccc3)(C1)C2,2 µM,pH 7.4,24
Cc1ccc(Oc2ccc(NC(=O)COc3ccccc3N3CCCC3=O)cc2)cc1,,,132
CN1CCN(c2ccc(-c3ccc4nncc(Nc5ccc(OC(F)(F)F)cc5)c4c3)cc2)CC1,,,30
O=c1c2ccc(Oc3cccc(OC(F)(F)F)c3)cc2[nH]c2cc(Cl)cc(F)c12,1 µM,pH 7.4,2.96
CC1(C)NC(=O)N(c2ccc(F)c(S(C)(=O)=O)c2)C1=O,,,< 7
O=c1c2ccc(Oc3ccccc3OC(F)(F)F)cc2[nH]c2cc(Cl)cc(F)c12,1 µM,pH 7.4,20.3
COCC(=O)N1CCC[C@H](C(=O)NCc2nc(-c3ccc(Cl)cc3)cs2)C1,0.5 µM,,25
CCN(c1ccc(C)cc1)c1ccc(NC(=O)CN(C)c2ccccc2N2CCCC2=O)cn1,,,408
O=c1c2c([nH]c3cccc(Oc4ccc(OC(F)(F)F)cc4)c13)CCCC2,1 µM,pH 7.4,109
O=C1NC(CF)(CF)C(=O)N1c1ccc(F)c(C(F)(F)F)c1,,,< 7
CC1(C)CCC(C(=O)NCc2nc(-c3ccc(C#N)cc3)cs2)CN1C(=O)COCCF (racemic),0.5 µM,,219
Cc1ccc(N(c2ccc(NC(=O)CN(C)c3ccccc3N3CCCC3=O)cc2)C(C)C)cc1,,,319
Cc1cc(N2C(=O)NC(C)(C)C2=O)cc(C(F)(F)F)n1,,,< 7
Cc1ccc(N(C)c2ccc(NC(=O)CN(C)c3cc(F)ccc3N3CCCC3=O)cc2)cc1,,,260
CCOc1ccc(Nc2c3c(nc4ccccc24)CCC3)cc1,0.5 µM,,37
O=C(NCc1nc(-c2ccccc2)cs1)[C@H]1CCCN(C(=O)[C@@H]2CCCO2)C1,0.5 µM,,36
CN(CC(=O)Nc1ccc(N(C)c2ccc(Cl)c(F)c2)cc1)c1ccccc1N1CCCC1=O,,,218
Cc1[nH]c(C)c(S(=O)(=O)Nc2ccc(C(F)(F)F)c(Cl)c2Cl)c1C(=O)N1CCC(F)(F)C1,,,7.4
CC1(C)NC(=O)N(c2cc(C(F)(F)F)c(F)cc2C#N)C1=O,,,< 7
C[C@H]1[C@@H](C(=O)NCc2nc(-c3ccc(C#N)cc3)cs2)CCCN1C(=O)[C@H]1CCC(=O)O1,0.5 µM,,8
O=c1c2ccccc2[nH]c2cc(Oc3ccc(OC(F)(F)F)cc3)ccc12,1 µM,pH 7.4,20.9
Cc1ccc(OCC(=O)N[C@@H](Cc2c[nH]c3ccccc23)C(=O)OC(C)C)cc1,20 mM,,14.6
NCCCOCC(=O)N1CCC[C@H](C(=O)NCc2nc(-c3ccc(C4CC4)cc3)cs2)C1,0.5 µM,,11
Cc1ccc(N(C)c2ccc(NC(=O)CN(C)c3cccnc3N3CCCC3=O)cc2)cc1,,,222
N#Cc1ccc(-c2csc(CNC(=O)[C@H]3CCCN(C(=O)N4CCCO4)C3)n2)cc1,0.5 µM,,112
Cc1ccc(N(c2ccc(NC(=O)CN(C)c3ccccc3N3CCCC3=O)cn2)C(C)C)cc1,,,270
CC1(C)NC(=O)N(c2ccc(F)c(OC(F)(F)F)c2)C1=O,,,< 7
CCOCC(=O)N1CCC[C@H](C(=O)NCc2nc(-c3ccc(-n4cccn4)cc3)cs2)C1,0.5 µM,,64
CC1(C)NC(=O)N(c2cccc(C(F)(F)F)n2)C1=O,,,< 7
O=C(NCc1nc(-c2ccccc2)cs1)[C@H]1CCCN(C(=O)COCC2CC2)C1,0.5 µM,,102
O=c1c2c([nH]c3cc(Oc4ccc(OC(F)(F)F)cc4)ccc13)CCCC2,1 µM,pH 7.4,51.8
COc1cnc(Nc2cnnc3ccc(-c4ccc(N5CCN(C)CC5)cc4)cc23)nc1,,,93
O=c1c2ccc(OCc3cccc(OC(F)(F)F)c3)cc2[nH]c2cc(F)cc(Cl)c12,1 µM,pH 7.4,22.5
CCC(F)(F)c1cc(N2C(=O)NC(C)(C)C2=O)ccc1F,,,< 7
CONC(=O)c1cccc2c1cc(C)n2-c1nc2c(c(NCc3ccccc3)n1)CCCN2,1 µM,pH 7.4,98.7
O=c1c2c([nH]c3cc(Oc4ccc(OC(F)(F)F)cc4)c(F)cc13)CCCC2,1 µM,pH 7.4,72.5
